# Data reported in ChEMBL document CHEMBL5385869, “Novel 4-aminoquinolines: Synthesis, inhibition of the Mycobacterium tuberculosis enoyl-acyl carrier protein reductase, antitubercular activity, SAR, and preclinical evaluation” (Eur J Med Chem, 2023).
# Legend:
# [1] = Toxicity in CF-1 mouse assessed as reduction in body weight at 300 to 450 uM/kg, po administered daily for 14 days; format: organism-based; details: in vivo, 336 h, dose 300-450 µM/Kg, time 14 day
# Method in brief: (§1)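 Mice were infected with M. tuberculosis H37Rv. From 7 days after infection, test and reference drugs were given daily by oral gavage for 14 days, with a vehicle-only group. Body weight was followed over the course of the experiment.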
# [2] = Toxicity in CF-1 mouse assessed as reduction in body weight at 300 uM/kg, po administered daily for 14 days; format: organism-based; details: in vivo, 336 h, time 14 day; method in brief: as §1
# [3] = target: T1, Enoyl-[acyl-carrier-protein] reductase [NADH] (Mycobacterium tuberculosis, UniProt P9WGR1); experiment: Binding affinity to Mycobacterium tuberculosis InhA assessed as dissociation constant at 250 uM at 30 degreeC in presence of NADH by fluorescence spectroscopy
# T1 sequence (P9WGR1 whole entry): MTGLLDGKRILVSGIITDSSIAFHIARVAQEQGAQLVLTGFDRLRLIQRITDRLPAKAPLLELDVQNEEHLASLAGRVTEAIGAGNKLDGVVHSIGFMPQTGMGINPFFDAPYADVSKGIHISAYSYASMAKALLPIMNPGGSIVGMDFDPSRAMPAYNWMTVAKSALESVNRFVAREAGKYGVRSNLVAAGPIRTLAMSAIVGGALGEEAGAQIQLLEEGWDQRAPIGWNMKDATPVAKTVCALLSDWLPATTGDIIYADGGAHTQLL
# Method in brief: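 Titration of pre-formed MtInhA:NADH complex (2 mL of 3 μM enzyme with 20 μM NADH), adding microliter aliquots of 250 μM ligand stock with dilution kept ≤1%. Intrinsic fluorescence read at 295 nm excitation, 310–500 nm emission. Temperatures 15, 20, 25 and 30 °C. KD is fitted to a hyperbolic isotherm. ΔH°, ΔS° and ΔG° come from van't Hoff analysis of KD across temperatures.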
structure (smiles),measurement,setting,value
Cc1cc(Nc2ccc(N3CCCCC3)cc2)c2cc(Br)ccc2n1,Activity,[1],Non-Toxic
same,Activity,[2],Non-Toxic
same,Kd,[3],1.34 µM
